The source of these data is ChEMBL document CHEMBL1141070, “Synthesis and biological activity of flurbiprofen analogues as selective inhibitors of beta-amyloid(1)(-)(42) secretion” (J Med Chem, 2005).

A value given as a limit tells only on which side of the number the result lay.

Data set [1] addresses T1, Cytochrome P450 1A2 (Homo sapiens, UniProt P05177).
T1 sequence (P05177 whole entry): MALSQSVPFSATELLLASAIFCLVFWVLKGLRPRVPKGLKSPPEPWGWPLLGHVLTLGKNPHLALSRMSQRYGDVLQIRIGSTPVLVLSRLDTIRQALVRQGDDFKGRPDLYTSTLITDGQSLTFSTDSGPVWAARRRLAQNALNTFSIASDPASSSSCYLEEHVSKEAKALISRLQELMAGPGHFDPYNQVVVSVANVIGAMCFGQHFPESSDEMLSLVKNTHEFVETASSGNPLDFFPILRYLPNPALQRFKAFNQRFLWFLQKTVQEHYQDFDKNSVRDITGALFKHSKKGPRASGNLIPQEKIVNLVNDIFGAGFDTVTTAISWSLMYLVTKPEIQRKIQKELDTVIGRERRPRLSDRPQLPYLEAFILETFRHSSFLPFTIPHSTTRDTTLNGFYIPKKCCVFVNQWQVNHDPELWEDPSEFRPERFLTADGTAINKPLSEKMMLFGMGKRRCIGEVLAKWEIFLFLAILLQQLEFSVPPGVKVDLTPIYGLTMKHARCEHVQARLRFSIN
The data set can be described thus: Interaction with human cytochrome P450 isoform 1A2 expressed in baculovirus-insect cells. It counts as ADME. The gist of the method: (§1)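 Microsomes from baculovirus-insect cells expressing human CYP1A2, 2C9, 2C19, 2D6 or 3A4. Compound serially diluted with an NADPH-regenerating mix (16.3 μM NADP+, 0.83 mM glucose-6-phosphate, 0.83 mM MgCl2, 0.4 U/mL G6PDH). Pre-warmed 10 min at 37 °C, then isoform-specific substrate added in 0.35 M potassium phosphate pH 7.4. Fluorometric read-out; IC50 by nonlinear regression.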

The target in data set [2] is T2, Cytochrome P450 3A4 (Homo sapiens, UniProt P08684). The data set can be described thus: (§2) Interaction with human cytochrome P450 isoform 3A4 expressed in baculovirus-insect cells. It counts as ADME. In short, it runs like this:
as §1

The target in data set [3] is T3, Amyloid-beta precursor protein (Homo sapiens, UniProt P05067). The data set can be described thus: Inhibitory concentration against beta-amyloid-42 (Abeta42) secretion was evaluated in human neuroglioma cells (H4-APP695NL). It counts as functional, cell-based. The gist of the method: (§3)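 H4-APP695NL human neuroglioma cells (APP695 Swedish K595N/M596L) seeded at 2 × 10^5/well and grown 24 h to confluence. Increasing compound concentrations added overnight; DMSO 1% as vehicle. Supernatant Aβ42 or Aβ40 measured by electrochemiluminescence immunoassay: biotinylated 4G8 plus C-terminus-specific rabbit antibodies, captured on streptavidin beads.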
Target sequence in this assay (P05067 18-770 limits assumed): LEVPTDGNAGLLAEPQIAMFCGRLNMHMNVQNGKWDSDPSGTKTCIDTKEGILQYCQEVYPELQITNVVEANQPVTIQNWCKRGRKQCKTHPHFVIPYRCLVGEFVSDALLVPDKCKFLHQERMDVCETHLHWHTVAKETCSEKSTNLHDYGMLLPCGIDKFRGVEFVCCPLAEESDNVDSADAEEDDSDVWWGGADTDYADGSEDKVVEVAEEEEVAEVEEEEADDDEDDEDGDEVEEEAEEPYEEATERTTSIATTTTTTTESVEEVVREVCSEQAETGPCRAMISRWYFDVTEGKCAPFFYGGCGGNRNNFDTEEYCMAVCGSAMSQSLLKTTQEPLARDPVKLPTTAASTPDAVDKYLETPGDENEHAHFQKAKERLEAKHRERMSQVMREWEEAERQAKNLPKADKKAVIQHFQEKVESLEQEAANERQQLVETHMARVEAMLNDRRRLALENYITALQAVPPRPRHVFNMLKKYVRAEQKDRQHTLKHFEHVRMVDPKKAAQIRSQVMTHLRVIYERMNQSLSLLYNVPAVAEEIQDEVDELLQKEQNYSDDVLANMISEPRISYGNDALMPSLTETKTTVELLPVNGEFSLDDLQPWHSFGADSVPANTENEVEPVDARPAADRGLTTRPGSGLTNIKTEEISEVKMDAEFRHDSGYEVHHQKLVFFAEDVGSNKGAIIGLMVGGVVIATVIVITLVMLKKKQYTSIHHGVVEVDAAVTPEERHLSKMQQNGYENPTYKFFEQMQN

Data set [4] deals with T3, Amyloid-beta precursor protein. The data set can be described thus: Concentration required to inhibit A beta 40 peptide 100 uM.
Target sequence in this assay (P05067 whole entry): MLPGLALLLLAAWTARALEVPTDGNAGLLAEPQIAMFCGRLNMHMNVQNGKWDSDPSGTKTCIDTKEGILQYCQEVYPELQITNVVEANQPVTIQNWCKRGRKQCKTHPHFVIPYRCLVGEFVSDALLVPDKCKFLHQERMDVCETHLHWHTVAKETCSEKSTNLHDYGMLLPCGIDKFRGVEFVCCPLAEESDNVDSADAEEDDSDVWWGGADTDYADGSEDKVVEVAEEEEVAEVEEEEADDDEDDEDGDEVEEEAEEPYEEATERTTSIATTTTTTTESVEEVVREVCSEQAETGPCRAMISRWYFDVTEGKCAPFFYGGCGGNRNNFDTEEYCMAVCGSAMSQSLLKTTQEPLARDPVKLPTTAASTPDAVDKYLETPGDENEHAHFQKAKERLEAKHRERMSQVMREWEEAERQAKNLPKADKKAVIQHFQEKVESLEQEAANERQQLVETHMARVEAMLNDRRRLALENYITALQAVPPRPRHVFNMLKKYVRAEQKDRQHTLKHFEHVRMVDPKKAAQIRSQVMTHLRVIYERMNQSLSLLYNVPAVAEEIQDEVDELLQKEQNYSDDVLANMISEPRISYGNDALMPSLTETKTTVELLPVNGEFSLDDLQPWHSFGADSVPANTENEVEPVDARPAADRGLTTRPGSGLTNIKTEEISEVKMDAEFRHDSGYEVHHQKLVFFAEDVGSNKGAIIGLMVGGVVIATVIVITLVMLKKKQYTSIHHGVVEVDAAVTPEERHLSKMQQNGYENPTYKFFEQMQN
The nature of data set [5]: In vivo steady state metabolic clearance of the compound. The settings on record: rat.
Data set [6] has as its target T4, Prostaglandin G/H synthase 1 (Rattus norvegicus) (UniProt Q63921).
T4 sequence (whole entry): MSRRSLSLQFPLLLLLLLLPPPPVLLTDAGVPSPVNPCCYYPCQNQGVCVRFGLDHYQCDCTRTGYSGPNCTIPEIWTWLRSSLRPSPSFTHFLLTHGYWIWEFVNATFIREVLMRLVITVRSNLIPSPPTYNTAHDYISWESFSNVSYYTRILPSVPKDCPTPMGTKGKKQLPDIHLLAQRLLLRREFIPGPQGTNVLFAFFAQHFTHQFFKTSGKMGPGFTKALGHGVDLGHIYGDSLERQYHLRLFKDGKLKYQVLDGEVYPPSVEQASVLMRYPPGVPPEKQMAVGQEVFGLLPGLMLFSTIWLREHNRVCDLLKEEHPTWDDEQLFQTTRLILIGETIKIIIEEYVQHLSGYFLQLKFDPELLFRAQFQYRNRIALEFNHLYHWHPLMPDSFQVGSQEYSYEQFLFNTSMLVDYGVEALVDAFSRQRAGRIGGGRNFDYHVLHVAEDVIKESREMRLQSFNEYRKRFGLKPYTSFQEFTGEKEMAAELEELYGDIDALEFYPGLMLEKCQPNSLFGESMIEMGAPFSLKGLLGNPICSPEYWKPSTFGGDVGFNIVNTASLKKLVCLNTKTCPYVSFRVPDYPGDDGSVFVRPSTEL
The data set can be described thus: Percent inhibition against cyclooxygenase-1 at 100 uM in rat blood. In short, it runs like this: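 Fresh rat whole blood preincubated 1 h at 37 °C with compound (100 μM) or DMSO (0.3% final). Stimulated 30 min with A23187 calcium ionophore; plasma thromboxane B2 measured by radioimmunoassay.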

Data set [7] is described as follows: Intestinal drug absorption was estimated in vitro using human colon adenocarcinoma (Caco-2) cell monolayers. It counts as ADME. In short, it runs like this: (§4)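 Caco-2 monolayers on polycarbonate Transwell inserts, 2 h at 37 °C. Apical and basolateral solutions analysed by LC-MS/MS (SRM). Papp = Cb·Vb/(C0·A·t).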
Data set [8] can be described thus: Concentration ratio in cerebrospinal fluid and plasma; LLOQ = lower limit of quantitation. Conditions: rat.
The target of data set [9] is T3, Amyloid-beta precursor protein. The settings on record: at 100 µM.
Target sequence in this assay (P05067 whole entry): as the sequence (P05067 whole entry) above
Data set [10] in a line: Concentration ratio in cerebrospinal fluid and plasma; below lower limit of quantitation. Conditions: rat.
A short description of data set [11]: Intestinal drug absorption was estimated in vitro using human colon adenocarcinoma (Caco-2) cell monolayers; Range is 10-50 nm/s. It counts as ADME. The gist of the method:
as §4

Data set [12] deals with T3, Amyloid-beta precursor protein. The data set can be described thus: Concentration required to inhibit A beta 40 peptide. In short, it runs like this: as §3
Target sequence in this assay (P05067 whole entry): as the sequence (P05067 whole entry) above
A short description of data set [13]: Concentration ratio in cerebrospinal fluid and plasma. The settings on record: rat.
For data set [14], the target named is T5, CYP1A2 (Homo sapiens, UniProt P05177).
T5 sequence (P05177 whole entry): T1 sequence (P05177 whole entry)
The data set can be described thus: Interaction with human cytochrome P450 isoform 1A2 expressed in baculovirus-insect cells at 100 uM. It counts as ADME. In short, it runs like this: as §1

For data set [15], the target named is CYP2C19 (Homo sapiens, UniProt P33261). The data set can be described thus: Interaction with human cytochrome P450 isoform 2C19 expressed in baculovirus-insect cells at 100 uM. It counts as ADME. The gist of the method: as §1
CYP2C19, sequence (P33261 whole entry, canonical isoform): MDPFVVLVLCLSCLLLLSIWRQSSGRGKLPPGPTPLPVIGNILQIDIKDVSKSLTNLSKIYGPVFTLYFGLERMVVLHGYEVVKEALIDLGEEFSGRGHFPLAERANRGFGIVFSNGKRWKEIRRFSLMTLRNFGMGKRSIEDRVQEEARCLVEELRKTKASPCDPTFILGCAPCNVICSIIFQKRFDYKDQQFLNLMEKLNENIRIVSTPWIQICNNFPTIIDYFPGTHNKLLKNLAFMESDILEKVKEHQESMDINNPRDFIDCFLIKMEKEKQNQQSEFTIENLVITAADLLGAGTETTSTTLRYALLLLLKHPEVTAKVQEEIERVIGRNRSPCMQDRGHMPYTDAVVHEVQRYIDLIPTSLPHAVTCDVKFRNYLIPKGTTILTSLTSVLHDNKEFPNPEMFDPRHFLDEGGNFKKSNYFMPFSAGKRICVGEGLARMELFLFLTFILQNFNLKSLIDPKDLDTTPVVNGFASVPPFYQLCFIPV
Data set [16] deals with CYP2D6 (Homo sapiens, UniProt P10635). The data set can be described thus: (§5) Interaction with human cytochrome P450 isoform 2D6 expressed in baculovirus-insect cells at 100 uM. It counts as ADME. In short, it runs like this:
as §1

For data set [17], the target named is Cytochrome P450 2D6 (Homo sapiens, UniProt P10635). Described as §5. It counts as ADME. The gist of the method: as §1
Cytochrome P450 2D6, sequence (P10635 whole entry): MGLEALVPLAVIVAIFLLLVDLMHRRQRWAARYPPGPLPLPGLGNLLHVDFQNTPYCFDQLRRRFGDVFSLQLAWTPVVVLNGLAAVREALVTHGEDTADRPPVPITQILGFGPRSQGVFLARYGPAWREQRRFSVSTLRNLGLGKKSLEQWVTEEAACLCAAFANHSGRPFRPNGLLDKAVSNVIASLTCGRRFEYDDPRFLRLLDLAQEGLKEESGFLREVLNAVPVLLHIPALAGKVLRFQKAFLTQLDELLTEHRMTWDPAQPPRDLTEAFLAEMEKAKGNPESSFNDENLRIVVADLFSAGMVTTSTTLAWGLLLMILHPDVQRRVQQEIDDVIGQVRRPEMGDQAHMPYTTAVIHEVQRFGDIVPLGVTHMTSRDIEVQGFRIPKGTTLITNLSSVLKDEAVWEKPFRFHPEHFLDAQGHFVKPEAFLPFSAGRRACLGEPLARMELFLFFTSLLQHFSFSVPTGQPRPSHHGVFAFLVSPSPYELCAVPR
The target of data set [18] is T2, Cytochrome P450 3A4. Described as §2. It counts as ADME. In short, it runs like this:
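Supersome microsomes from baculovirus-insect cells expressing human CYP1A2, 2C9, 2C19, 2D6 or 3A4 were used with isoform-specific fluorogenic substrates. Compounds were serially diluted with an NADP⁺/glucose-6-phosphate regenerating system in 0.35 M potassium phosphate, pH 7.4. Plates were prewarmed 10 min at 37 °C, reactions stopped with acetonitrile/Tris, and fluorescence read. IC50 was obtained by nonlinear regression.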
The source holds these as a separate data set.

For data set [19], the target named is Cytochrome P450 2C19 (Homo sapiens, UniProt P33261). The data set can be described thus: Interaction with human cytochrome P450 isoform 2C19 expressed in baculovirus-insect cells. It counts as ADME. The gist of the method: as §1
Cytochrome P450 2C19, sequence (P33261 whole entry, canonical isoform): as the sequence (P33261 whole entry, canonical isoform) above
The target in data set [20] is Cytochrome P450 2C9 (Homo sapiens, UniProt P11712). The data set can be described thus: Interaction with human cytochrome P450 isoform 2C9 expressed in baculovirus-insect cells at 100 uM. It counts as ADME. In short, it runs like this:
as §1

In data set [21] the target is T3, Amyloid-beta precursor protein. The data set can be described thus: Concentration required to inhibit A beta 40 peptide at 100 uM. The gist of the method: as §3
Target sequence in this assay (P05067 whole entry): as the sequence (P05067 whole entry) above

T2 sequence (P08684 whole entry, canonical isoform): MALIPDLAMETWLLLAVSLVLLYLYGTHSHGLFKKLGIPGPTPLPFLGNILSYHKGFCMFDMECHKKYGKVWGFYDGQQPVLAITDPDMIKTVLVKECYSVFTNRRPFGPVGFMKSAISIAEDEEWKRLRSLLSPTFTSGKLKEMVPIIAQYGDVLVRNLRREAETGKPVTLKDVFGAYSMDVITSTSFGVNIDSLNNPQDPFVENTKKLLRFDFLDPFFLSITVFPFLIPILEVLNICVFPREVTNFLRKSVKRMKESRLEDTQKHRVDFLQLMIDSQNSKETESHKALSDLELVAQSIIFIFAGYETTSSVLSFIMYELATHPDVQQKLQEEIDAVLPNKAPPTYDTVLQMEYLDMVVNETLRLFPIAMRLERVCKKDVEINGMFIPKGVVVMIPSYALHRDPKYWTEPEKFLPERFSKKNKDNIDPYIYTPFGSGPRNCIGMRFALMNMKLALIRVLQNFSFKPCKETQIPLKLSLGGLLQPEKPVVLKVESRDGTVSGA
CYP2D6, sequence (P10635 whole entry, canonical isoform): as the sequence (P10635 whole entry) above
Cytochrome P450 2C9, sequence (P11712 whole entry, canonical isoform): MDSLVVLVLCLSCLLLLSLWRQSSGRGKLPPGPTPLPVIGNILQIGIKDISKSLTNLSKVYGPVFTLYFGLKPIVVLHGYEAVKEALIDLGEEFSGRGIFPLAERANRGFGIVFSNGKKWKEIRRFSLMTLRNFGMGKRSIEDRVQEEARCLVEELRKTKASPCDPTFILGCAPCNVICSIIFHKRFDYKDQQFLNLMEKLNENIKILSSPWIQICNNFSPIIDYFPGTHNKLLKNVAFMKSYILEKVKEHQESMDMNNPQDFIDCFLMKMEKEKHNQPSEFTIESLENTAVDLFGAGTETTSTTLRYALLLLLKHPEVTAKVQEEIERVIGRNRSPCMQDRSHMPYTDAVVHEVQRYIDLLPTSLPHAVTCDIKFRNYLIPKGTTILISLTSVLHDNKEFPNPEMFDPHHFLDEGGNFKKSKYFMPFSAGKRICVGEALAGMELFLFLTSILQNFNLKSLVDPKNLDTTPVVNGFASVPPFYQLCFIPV

On to `CC(C(=O)O)c1ccc(-c2ccc(OC3CCCCC3)cc2)c(F)c1` (stereo not drawn), for which the Inhibition in data set [1] and in data set [2] was more than 50% throughout. In addition, the midpoint of inhibition in [3], the IC50, lay at 41 µM. For the same compound, the inhibition – broadly, the relative decrease from the control value, in per cent – was determined as 25% in data set [4], 20% in data set [6] and 76% in data set [9]. This compound also came in with a Clearance in data set [5] of 148 mL/h. Besides, in data set [7], the Papp (as a rule, the rate of passage across a membrane or cell layer, normalised by area and donor concentration) was more than 5 ×10⁻⁶ cm/s. In addition, in data set [8], the Ratio result is listed as “Below LLOQ”.

For `O=C(O)C1(c2ccc(-c3ccc(C4CCOCC4)cc3)c(F)c2)CC1`, in [10], the Ratio result is “Below LLOQ”. The same compound gave a Clearance in [5] of 39 mL/h. This compound showed an inhibition in data set [9] of 52%.

For the compound `CC(C(=O)O)c1ccc(-c2ccc(C3CCCCC3)cc2)c(F)c1` (stereo not drawn), the Papp in [11] is 5 ×10⁻⁶ cm/s. The IC50 (usually the concentration that gives 50% inhibition) in data set [3] came to 21 µM; in data set [12], 46 µM. The compound further registered a Clearance in data set [5] of 174 mL/h. Moreover, in data set [13], the Ratio is given as 1.5%. For the same compound, the inhibition at 100 µM in [14], in data set [15] and in data set [16] was more than 50% in each case. For the same compound, the inhibition in [6] amounted to 18%; in data set [9] it was 79%. In data set [17], the Inhibition – broadly, the percentage by which the read-out fell short of the control – is recorded as more than 50%.

For the compound `O=C(O)C1(c2ccc(-c3ccc(-c4ccc(O)cc4)c(F)c3)c(F)c2)CC1`, the Ratio result in data set [10] is on record as “Below LLOQ”. Besides, the IC50 in data set [3] stood at 33.6 µM; in [12] it was 111 µM; in data set [18], 58 µM; in data set [19], 74 µM. This compound also showed a Clearance in [5] of 109 mL/h. Besides, the inhibition in [6] was less than 1%; in data set [9] it was 80%. Moreover, the Papp in [7] was more than 5 ×10⁻⁶ cm/s.

Regarding `CC(C(=O)O)c1ccc(-c2csc3ccccc23)c(F)c1` (stereo not drawn), the IC50 in data set [3] worked out at 83 µM. In addition, the inhibition was found to be 68% in data set [6] and 96% in data set [9]. Further, the Papp in data set [7] was more than 5 ×10⁻⁶ cm/s. Moreover, the Activation in [20] was more than 50%.

In data set [21], `COC(=O)C(C)c1ccc(-c2cc(Cl)cc(Cl)c2)c(F)c1` (stereo not drawn) had an inhibition of 45%.
